Results on 8 compounds are retold here after ChEMBL document CHEMBL3822382 (Eur J Med Chem, 2016).

The species named for one data set is Sus scrofa. Briefly: Inhibition of porcine brain alpha/beta tubulin polymerization at 5 uM measured every 20 sec by microplate reader analysis.
Data set [1] has as its system HT-29. Briefly: Growth inhibition of combretastatin A-4 resistant human HT-29 cells after 72 hrs by MTT assay. Format: functional, cell-based. The conditions noted are these: HT-29, 72 h. In outline:
(§1)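 5000 cells/well exposed for 72 h to dilution series of 100 µM–5 pM, with DMSO as solvent control. MTT 0.5 mg/mL final for 2 h, absorbance at 570/630 nm. Percentage viable cells taken versus DMSO controls; IC50 from dose–response curves, mean of four independent experiments.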
In general terms: Tetrazolium assays rely on reduction of a dye to a coloured formazan, in cell work by metabolically active cells.

A short description of data set [2]: Growth inhibition of human HCT116 cells expressing wild type p53 after 72 hrs by MTT assay. Format: functional, cell-based. The conditions noted are these: HCT-116, 72 h. In outline: (§2)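 HCT-116 cells, p53 wild-type or p53-/-, seeded at 5000/well and treated 72 h with dilution series (100 µM–5 pM) or DMSO. MTT 0.5 mg/mL for 2 h, absorbance at 570/630 nm. Viability relative to DMSO controls; IC50 from dose–response curves, mean of three independent experiments ± S.D.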

Data set [3] is described as follows: Growth inhibition of p53 null human HCT116 cells after 72 hrs by MTT assay. Format: functional, cell-based. Particulars: HCT-116, 72 h. Summed up:
as §2

Data set [4] in a line: Growth inhibition of primary chicken fibroblasts after 48 hrs by MTT assay. Format: cell-based. Particulars: Gallus gallus, Fibroblast. In outline: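 Chicken heart fibroblasts explanted from 10-day-old embryos, seeded at 10,000/well; cardiomyocytes seeded at 20,000/well. Dilution series given for 48 h, DMSO as control. MTT 0.5 mg/mL for 2 h, absorbance at 570/630 nm. Viability versus DMSO controls; IC50 from dose–response curves, mean of three independent experiments.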

Data set [5] deals with HT-29. Description: Cell cycle arrest in combretastatin A-4 resistant human HT-29 cells assessed as mitotic cells at 5 uM after 24 hrs by propidium iodide/immunostaining method (reference value: 3.1 to 3.2%). In kind it is functional. In outline:
(§3)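 HT-29 cells (200,000/well) were treated 24 h with 100 nM indole, 5 μM CA-4 or DMSO. Cells were trypsinized, fixed in 4% formaldehyde (20 min, RT) and permeabilized in 90% ice-cold methanol (30 min). They were immunostained with anti-phospho-histone H3 (Ser10) (5 μg/mL, 37 °C, 1 h) plus an AlexaFluor-488 secondary, then stained with PI/RNase (30 min, 37 °C). Flow cytometry of 10,000 single cells assigned G1/S/G2/M.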

Data set [6] deals with HT-29. Description: Cell cycle arrest in combretastatin A-4 resistant human HT-29 cells assessed as accumulation at G1 phase at 5 uM after 24 hrs by propidium iodide staining-based flow cytometry (reference value: 68.1 +/- 0.3%). In kind it is functional. Summed up:
as §3

Data set [7] deals with HT-29. Description: Cell cycle arrest in combretastatin A-4 resistant human HT-29 cells assessed as accumulation at S phase at 5 uM after 24 hrs by propidium iodide staining-based flow cytometry (reference value: 13.7 +/- 0.3%). Format: functional. In outline: as §3
In general terms: Flow cytometry measures light scatter and fluorescence of single cells or particles in a stream.

The test system of data set [8] is HT-29. Description: Cell cycle arrest in combretastatin A-4 resistant human HT-29 cells assessed as accumulation at G2 phase at 5 uM after 24 hrs by propidium iodide staining-based flow cytometry (reference value: 15.6 +/- 0.1%). Format: functional. Summed up:
as §3

The subject of data set [9] is EA.hy 926. Description: Antivascular activity in human EAhy926 cells assessed as induction of retraction of cells to nodes at 100 nM after 16 hrs by light microscopic analysis. In kind it is functional, cell-based. Summed up:
(§4)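 Ea.hy926 cells (100,000/well) were seeded on Matrigel-coated coverslips and allowed 12 h to form vessel-like networks. Test agent (CA-4 100 nM; indoles 250 nM) or DMSO was then added for 16 h, and networks were documented by light microscopy. Viability was checked by 2 h MTT (0.5 mg/mL) relative to DMSO controls.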

Data set [10] deals with EA.hy 926. Description: Antivascular activity in human EAhy926 cells assessed as change in cell morphology from stretched to rounded form at 100 nM after 16 hrs by matrigel based tube formation assay. In kind it is functional. Summed up:
as §4

Data set [11] deals with EA.hy 926. Description: Antivascular activity in human EAhy926 cells assessed as disruption of preformed blood vessel lke network at 100 nM after 16 hrs by matrigel based tube formation assay. In kind it is functional, cell-based. In outline:
as §4

Data set [12] is described as follows: Cytotoxicity against human EAhy926 cells assessed as cell viability at 100 nM after 16 hrs by MTT assay relative to control. In kind it is cell-based, EA.hy 926. Particulars: read-out: Activity. In outline: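 Ea.hy926 cells (100,000/well) seeded on Matrigel-coated coverslips and left 12 h to form networks, then exposed to compound for 16 h. Viability was read by 2 h MTT (0.5 mg/mL) and absorbance of the formazan, expressed relative to DMSO controls.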

Data set [13] in a line: Cytotoxicity against fertilized white leghorn chicken embryos in CAM model assessed as lethality at 5 nmol after 24 hrs relative to control. In kind it is organism-based, Gallus gallus. Particulars: in vivo. Summed up:
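Day-5 fertilized eggs (37 °C, 50-60% humidity) windowed, with 6 mm silicon rings placed on CAM vessels and incubated a further 24 h. Compound diluted to 500 µM in PBS and pipetted inside the ring (10 µL = 5 nmol); DMSO control. Vessel changes documented by stereomicroscopy at 0, 12 and 24 h.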

The nature of data set [14]: Growth inhibition of human MCF7/Topo cells after 72 hrs by MTT assay. In kind it is functional, cell-based. Summed up: (§5)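 MTT assay: cells seeded at 5000/well (MCF-7/Topo) or 10,000/well (Ea.hy926), then given dilution series (100 µM–5 pM) or DMSO for 72 h. MTT was added at 0.5 mg/mL final for 2 h, formazan dissolved in SDS/acetic acid/DMSO, and absorbance read at 570 nm with 630 nm background. Viability was set relative to DMSO controls, and IC50 taken as the mean of at least three experiments ± S.D.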

The nature of data set [15]: Growth inhibition of human EAhy926 cells after 72 hrs by MTT assay. In kind it is cell-based. Particulars: EA.hy 926, 72 h. Summed up:
as §5

Data set [16] can be described thus: Growth inhibition of human MCF7/Topo cells after 24 hrs by MTT assay. Format: functional, cell-based. Summed up:
(§6)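 Cells seeded at 5000/well (Ea.hy926 10,000/well) and exposed for 24 h to dilution series of 100 µM–5 pM, with DMSO as solvent control. MTT (0.5 mg/mL final) for 2 h. Formazan dissolved in SDS/acetic acid/DMSO and read at 570 nm against a 630 nm background. Viability taken relative to DMSO controls; IC50 from dose–response curves, mean of four independent experiments.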

Data set [17] is described as follows: Growth inhibition of human 518A2 cells after 72 hrs by MTT assay. In kind it is functional, cell-based. Particulars: 518A2, 72 h. In outline: as §1
Data set [18] in a line: Growth inhibition of human 518A2 cells after 24 hrs by MTT assay. Format: functional, cell-based. Particulars: 518A2, 24 h. Summed up: as §6
Data set [19] relates to HT-29. Briefly: Growth inhibition of combretastatin A-4 resistant human HT-29 cells after 24 hrs by MTT assay. Particulars: HT-29, 24 h. Format: functional, cell-based. In outline:
as §6

Data set [20] is described as follows: Growth inhibition of human KB-V1/Vbl cells after 24 hrs by MTT assay. Format: functional. In outline: as §6
Data set [21] in a line: Cell cycle arrest in human 518A2 cells assessed as accumulation at subG1 phase at 200 nM after 24 hrs by propidium iodide staining-based flow cytometry (reference value: 3.8%). Format: functional.
The nature of data set [22]: Cell cycle arrest in human 518A2 cells assessed as accumulation at G1 phase at 200 nM after 24 hrs by propidium iodide staining-based flow cytometry (reference value: 49.5%). In kind it is functional.
Data set [23] is described as follows: Cell cycle arrest in human 518A2 cells assessed as accumulation at S phase at 200 nM after 24 hrs by propidium iodide staining-based flow cytometry (reference value: 20.4%). Format: functional.
Data set [24] in a line: Cell cycle arrest in human 518A2 cells assessed as accumulation at G2/M phase at 200 nM after 24 hrs by propidium iodide staining-based flow cytometry (reference value: 26.3%). In kind it is functional.
Data set [25] can be described thus: Cell cycle arrest in human 518A2 cells assessed as apoptotic index ratio at 200 nM after 24 hrs by propidium iodide staining-based flow cytometry relative to control. In kind it is functional.
Data set [26] is described as follows: Cell cycle arrest in human 518A2 cells assessed as G2/M index ratio at 200 nM after 24 hrs by propidium iodide staining-based flow cytometry relative to control. Format: functional.

Each structure is given as a SMILES string. Active and inactive are the calls of the source. No cut-off for these calls is given here.

For orientation: IC50 means the concentration needed to halve the response being measured. Broadly, the mortality is the percentage killed. For the compound `COc1ccc(/C=C\c2cc(OC)c(OC)c(OC)c2)cc1O` [COMBRETASTATIN A4], in the data set listed under Sus scrofa, the inhibition entry is “Active”. Further, the IC50 was over 5000 nM with HT-29 [1]; 2.6 nM in data set [2]; 3.4 nM in [3]; 5480 nM in data set [4]; 154 nM in data set [14]; 11 nM in [15]. The Activity with HT-29 [5] came to 10.2%; in the data set with HT-29 [6] it was 51.4%; in the data set with HT-29 [7] it was 18.6%; in the data set on HT-29 [8], 18.2%. For the same compound, the result in the data set on EA.hy 926 [9], in the data set on EA.hy 926 [10] and in the data set on EA.hy 926 [11] was Active. Also, the viability at 16 h, 0.1 µM in data set [12] was over 90%. The mortality at 24 h in data set [13] is 60%.

Regarding `CCn1cc(Cl)c2cc(-c3c(-c4cc(Br)c(OC)c(OC)c4)ncn3C)ccc21`, the half-inhibitory concentration (IC50) was 91.3 nM in data set [16]; 82 nM in data set [17]; 216 nM in [18]; 116 nM in the data set with HT-29 [1]; 246 nM with HT-29 [19]; 48.4 nM in [20]. Further, the Activity worked out at 7.8% in [21], 39.7% in [22], 17.4% in data set [23] and 35.2% in [24]. Besides, the Ratio came to 5.1 in [25] and 1.7 in data set [26].

For the compound `COc1cc(-c2ncn(C)c2-c2ccc3c(c2)c(Cl)c(Cl)n3C)cc(Br)c1OC`, the IC50 in [16] amounted to 208 nM; in [17], 223 nM; in [18], 292 nM; in the data set with HT-29 [1], 223 nM; with HT-29 [19] it was 903 nM; in data set [20], 456 nM.

For the compound `COc1cc(-c2ncn(C)c2-c2ccc3c(c2)c(Cl)cn3C)cc(I)c1OC`, the IC50 in data set [16] worked out at 53.3 nM; in [17] it was 35.7 nM; in [18], 56.7 nM; in the data set on HT-29 [1], 39.7 nM; in the data set with HT-29 [19], 35.1 nM; in data set [20], 49.8 nM.

With `CCn1cc(Cl)c2cc(-c3c(-c4cc(I)c(OC)c(OC)c4)ncn3C)ccc21`, the IC50 was found to be 81.2 nM in data set [16]; 168 nM in [17]; 211 nM in data set [18]; 178 nM in the data set with HT-29 [1]; 482 nM in the data set on HT-29 [19]; 83.2 nM in data set [20].

Regarding `CCn1cc(Cl)c2cc(-c3c(-c4cc(OC)c(OC)c(OC)c4)ncn3C)ccc21`, the IC50 in data set [16] amounted to 30.2 nM; in data set [17], 33 nM; in [18], 739 nM; with HT-29 [1], 43.4 nM; in the data set on HT-29 [19], 75.8 nM; in [20], 33.2 nM.

Take `CCn1c(Cl)c(Cl)c2cc(-c3c(-c4cc(Br)c(OC)c(OC)c4)ncn3C)ccc21`: the IC50 was 489 nM in data set [16]; 767 nM in [17]; over 1000 nM in data set [18]; 793 nM with HT-29 [1]; over 1000 nM in the data set on HT-29 [19]; over 1000 nM in data set [20].

Regarding `COc1cc(-c2ncn(C)c2-c2ccc3c(c2)c(Cl)cn3C)cc(Cl)c1OC`, the IC50 worked out at 26.9 nM in data set [16]; 32.4 nM in data set [17]; 174 nM in data set [18]; 31.4 nM with HT-29 [1]; 33.7 nM in the data set on HT-29 [19]; 37.9 nM in data set [20].
